ChEMBL document CHEMBL3085702, “Synthesis and biological evaluation of 3-(trimethoxyphenyl)-2(3H)-thiazole thiones as combretastatin analogs” (Eur J Med Chem, 2013)
Converted amounts (≈) assume the structure as drawn. The source made the active and inactive calls. No cut-off for these calls is given here.

What was measured:
MRC5 [1] = experiment: Cytotoxicity against human MRC5 cells after 48 hrs by MTT assay; format: cell-based; details: MRC5, 48 h
Summary of the method: (§1)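 Log-phase cells harvested by trypsinization, seeded 24 h, then exposed to a range of compound concentrations for 48 h; etoposide positive and DMSO negative controls, final DMSO below 2%. Cells kept at 37 °C, 5% CO2, humidified. MTT formazan absorbance read; % inhibition = (Abs control − Abs treated)/Abs control × 100; IC50 from concentration–response curves by regression.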

[2] = Inhibition of sheep brain tubulin polymerization assessed as reduction of microtubule assembly after 30 mins by UV-visible spectrophotometry
MCF7 [3] = experiment: Induction of apoptosis in human MCF7 cells assessed as late apoptotic cells at IC50 using annexin V-PE/7-AAD double staining by flow cytometry (reference value: 0.12%); format: functional
MCF7 [4] = experiment: Induction of apoptosis in human MCF7 cells assessed as necrotic cells at IC50 using annexin V-PE/7-AAD double staining by flow cytometry (reference value: 0%); format: functional
MCF7 [5] = experiment: Induction of apoptosis in human MCF7 cells at IC50 after 24 hrs by acridine orange/ethidium bromide staining test; format: functional, cell-based
MRC5 [6] = experiment: Selectivity index, ratio of IC50 for human MRC5 cells to IC50 for human MDA-MB-231 cells; format: functional
Summary of the method: (§2)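 Ratio of IC50 in non-tumoral MRC-5 cells to IC50 in the cancer line, both from the 48 h MTT assay.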

T47D [7] = experiment: Induction of apoptosis in human T47D cells at IC50 after 24 hrs by acridine orange/ethidium bromide staining test; format: functional, cell-based
MCF7 [8] = experiment: Cytotoxicity against human MCF7 cells after 48 hrs by MTT assay; format: functional, cell-based; details: MCF7, 48 h; summary of the method: as §1
Ovis aries = organism: Ovis aries; experiment: Inhibition of sheep brain tubulin polymerization assessed as reduction of microtubule assembly
MCF7 [9] = experiment: Selectivity index, ratio of IC50 for human MRC5 cells to IC50 for human MCF7 cells; format: functional; summary of the method: as §2
MDA-MB-231 = experiment: Cytotoxicity against human MDA-MB-231 cells after 48 hrs by MTT assay; format: functional, cell-based; details: MDA-MB-231, 48 h; summary of the method: as §1
MCF7 [10] = experiment: Induction of apoptosis in human MCF7 cells assessed as viable cells at IC50 using annexin V-PE/7-AAD double staining by flow cytometry (reference value: 95%); format: functional
MCF7 [11] = experiment: Induction of apoptosis in human MCF7 cells assessed as early apoptotic cells at IC50 using annexin V-PE/7-AAD double staining by flow cytometry (reference value: 4.88%); format: functional
MRC5 [12] = experiment: Selectivity index, ratio of IC50 for human MRC5 cells to IC50 for human T47D cells; format: functional; summary of the method: as §2
T47D [13] = experiment: Cytotoxicity against human T47D cells after 48 hrs by MTT assay; format: functional, cell-based; summary of the method: as §1

SMILES	IC50 (MCF7 [8]) [µg/mL]	IC50 (MDA-MB-231) [µg/mL]	IC50 (T47D [13]) [µg/mL]	further results
COc1cc(-n2c(-c3ccc(C)cc3)csc2=S)cc(OC)c1OC	19.7 (≈ 52.7 µM)	11.8 (≈ 31.6 µM)	16.3 (≈ 43.6 µM)	IC50 (MRC5 [1]): > 100 µg/mL; pIC50 [2]: 4.14; Activity (MCF7 [3]): 0.26%; Activity (MCF7 [4]): 0.02%; Activity (MCF7 [5]): Active; Ratio IC50 (MRC5 [6]): >5; Activity (T47D [7]): Active; inhibition (Ovis aries): Dose-dependent effect; Ratio IC50 (MCF7 [9]): >5; Activity (MCF7 [10]): 33.24%; Activity (MCF7 [11]): 66.47%; Ratio IC50 (MRC5 [12]): >5
COc1cc(-n2c(-c3ccc(O)cc3)csc2=S)cc(OC)c1OC	35.1 (≈ 93.5 µM)	22.9 (≈ 61 µM)	26.4 (≈ 70.3 µM)	–
COc1ccc(-c2csc(=S)n2-c2cc(OC)c(OC)c(OC)c2)cc1	> 100	53.8 (≈ 138 µM)	> 100	–
COc1cc(-n2c(-c3ccc(Cl)cc3Cl)csc2=S)cc(OC)c1OC	23.6 (≈ 55.1 µM)	49 (≈ 114 µM)	43.4 (≈ 101 µM)	–
COc1ccc(-n2c(-c3ccccc3)csc2=S)cc1	88.5 (≈ 296 µM)	36.8 (≈ 123 µM)	23.2 (≈ 77.5 µM)	–
COc1cc(-n2c(-c3ccc(O)c(O)c3)csc2=S)cc(OC)c1OC	> 100	29.8 (≈ 76.1 µM)	24.9 (≈ 63.6 µM)	–
COc1cc(N2C(=S)SCC2(O)c2ccc(Br)cc2)cc(OC)c1OC (racemic)	16.5 (≈ 36.2 µM)	15.1 (≈ 33.1 µM)	16.3 (≈ 35.7 µM)	–
COc1ccc(C(=O)CSC(=S)Nc2cc(OC)c(OC)c(OC)c2)cc1	18.6 (≈ 45.6 µM)	16.4 (≈ 40.2 µM)	29.9 (≈ 73.4 µM)	–
COc1cc(-n2c(-c3ccc(-c4ccccc4)cc3)csc2=S)cc(OC)c1OC	45.3 (≈ 104 µM)	> 100	> 100	–
COc1cc(-n2c(-c3ccccc3)csc2=S)cc(OC)c1OC	> 100	52 (≈ 145 µM)	31.6 (≈ 87.9 µM)	–
COc1cc(-n2c(-c3ccc(Cl)cc3)csc2=S)cc(OC)c1OC	> 100	> 100	> 100	–
COc1cc(N2C(=S)SCC2(O)c2ccc(Cl)cc2Cl)cc(OC)c1OC (racemic)	9.6 (≈ 21.5 µM)	14.5 (≈ 32.5 µM)	16.9 (≈ 37.9 µM)	IC50 (MRC5 [1]): 47.3 µg/mL (≈ 106 µM); Activity (MCF7 [3]): 0.02%; Activity (MCF7 [4]): 0%; Activity (MCF7 [5]): Active; Activity (T47D [7]): Active; Activity (MCF7 [10]): 48.32%; Activity (MCF7 [11]): 51.67%
COc1cc([C@@H]2c3cc4c(cc3[C@@H](O[C@@H]3O[C@@H]5CO[C@@H](C)O[C@H]5[C@H](O)[C@H]3O)[C@H]3COC(=O)[C@H]23)OCO4)cc(OC)c1O [ETOPOSIDE]	9.4 (≈ 16 µM)	7.2 (≈ 12.2 µM)	8.2 (≈ 13.9 µM)	Activity (MCF7 [3]): 0.01%; Activity (MCF7 [4]): 0%; Activity (MCF7 [10]): 83.39%; Activity (MCF7 [11]): 16.6%
COc1cc(-n2c(-c3ccc(Br)cc3)csc2=S)cc(OC)c1OC	> 100	58 (≈ 132 µM)	> 100	–
COc1cc(-n2c(-c3ccc(F)cc3)csc2=S)cc(OC)c1OC	38.5 (≈ 102 µM)	19.5 (≈ 51.7 µM)	38.9 (≈ 103 µM)	–
COc1ccc(-n2c(-c3ccccc3)csc2=S)cc1OC	17.6 (≈ 53.4 µM)	19.1 (≈ 58 µM)	33.1 (≈ 100 µM)	–
